Consider 1 compound from ChEMBL document CHEMBL3091412, “Discovery of an irreversible HCV NS5B polymerase inhibitor” (Bioorg Med Chem Lett, 2013).

Structures are written as SMILES.

One data set concerns Cynomolgus monkey. In words: Drug metabolism in cynomolgus monkey assessed as glutathione conjugate formation administered as single oral dose. The data set is classed as ADME, organism-based, Macaca fascicularis. As to conditions: in vivo. In a few lines:
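Radiolabeled [3H] compound given as single oral dose to monkey; bile and urine excretion and metabolites profiled, including parent fraction in bile and glutathione or sulfate conjugates.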

Data set [1] can be described thus: AUC in fed Sprague-Dawley rat at 500 mg/kg, po. In kind it is ADME, organism-based. Further details: dose 500 mg/kg, route oral. Particulars: plasma. In a few lines:
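Given orally as crystalline sodium salt to fed male Sprague Dawley rats (30–500 mg/kg) or fed male Cynomolgus monkeys (10–100 mg/kg) to assess dose exposure; plasma AUC and Cmax determined.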

For data set [2], the target named is T1, Cytochrome P450 2C8 (Homo sapiens, UniProt P10632).
T1 sequence (P10632 whole entry): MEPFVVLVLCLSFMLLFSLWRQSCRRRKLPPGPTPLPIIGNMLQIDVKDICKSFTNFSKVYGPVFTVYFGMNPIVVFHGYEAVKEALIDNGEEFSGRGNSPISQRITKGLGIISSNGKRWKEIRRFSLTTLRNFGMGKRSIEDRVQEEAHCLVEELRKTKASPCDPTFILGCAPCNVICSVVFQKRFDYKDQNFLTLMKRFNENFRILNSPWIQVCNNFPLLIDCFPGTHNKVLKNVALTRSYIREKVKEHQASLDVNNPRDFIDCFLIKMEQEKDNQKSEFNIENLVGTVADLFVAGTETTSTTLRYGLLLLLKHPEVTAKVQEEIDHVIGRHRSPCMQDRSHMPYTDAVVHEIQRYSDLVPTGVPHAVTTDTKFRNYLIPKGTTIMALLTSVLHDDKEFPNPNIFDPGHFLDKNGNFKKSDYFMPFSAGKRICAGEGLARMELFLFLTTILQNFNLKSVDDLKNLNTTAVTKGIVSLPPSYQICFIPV
The experiment in a line: Inhibition of CYP2C8 in human liver microsomes measured after compound pre-incubation. In kind it is ADME. In a few lines:
(§1)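 Human liver microsomes; CYP inhibition measured with compound added concurrently or after pre-incubation; concentration inhibiting 50% of enzyme activity determined.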
(In general: Liver microsomes are a subcellular fraction often used to study metabolism.)

For the next data set, the target named is Cytochrome P450 3A4 (Homo sapiens, UniProt P08684). The experiment in a line: Inhibition of CYP3A4 in human liver microsomes measured after compound pre-incubation. In kind it is ADME. In a few lines:
as §1

A further data set has as its target T2, Cytochrome P450 2D4 (Rattus norvegicus, UniProt Q64680).
T2 sequence (Q64680 whole entry): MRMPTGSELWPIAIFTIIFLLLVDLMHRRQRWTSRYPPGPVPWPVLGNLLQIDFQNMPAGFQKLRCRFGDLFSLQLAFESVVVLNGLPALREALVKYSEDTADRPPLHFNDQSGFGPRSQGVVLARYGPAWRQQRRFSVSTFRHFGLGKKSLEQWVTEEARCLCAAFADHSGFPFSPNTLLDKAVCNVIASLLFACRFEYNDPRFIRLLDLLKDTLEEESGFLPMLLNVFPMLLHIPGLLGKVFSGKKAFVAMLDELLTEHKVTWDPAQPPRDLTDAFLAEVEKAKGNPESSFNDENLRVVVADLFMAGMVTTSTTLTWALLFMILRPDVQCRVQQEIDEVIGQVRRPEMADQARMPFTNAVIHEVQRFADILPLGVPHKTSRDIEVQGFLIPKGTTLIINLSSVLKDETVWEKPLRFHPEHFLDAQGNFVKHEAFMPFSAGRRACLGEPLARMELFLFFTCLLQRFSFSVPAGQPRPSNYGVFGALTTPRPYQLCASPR
The experiment in a line: Inhibition of rat CYP2D4 measured after concurrent incubation. In kind it is ADME.

The target of data set [3] is T1, Cytochrome P450 2C8. In words: Inhibition of CYP2C8 in human liver microsomes measured after concurrent incubation. The data set is classed as ADME. Summed up:
as §1

A further data set concerns Salmonella typhimurium. The experiment in a line: Induction of mutagenicity in Salmonella Typhimurium TA 102 by mini-Ames assay. In kind it is toxicity, organism-based. Particulars: salmonella enterica subsp. enterica serovar typhimurium. Summed up:
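Mini-Ames mutagenicity test against Salmonella strains TA 97a, TA 100 and TA 102.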
In general terms: The Ames test uses bacterial strains that need an amino acid and regain growth without it when mutated back.

Another data set concerns the target Cytochrome P450 2D6 (Homo sapiens, UniProt P10635). The experiment in a line: Inhibition of CYP2D6 in human liver microsomes measured after compound pre-incubation. The data set is classed as ADME. In a few lines: as §1

Sequence of Cytochrome P450 2D6 (P10635 whole entry): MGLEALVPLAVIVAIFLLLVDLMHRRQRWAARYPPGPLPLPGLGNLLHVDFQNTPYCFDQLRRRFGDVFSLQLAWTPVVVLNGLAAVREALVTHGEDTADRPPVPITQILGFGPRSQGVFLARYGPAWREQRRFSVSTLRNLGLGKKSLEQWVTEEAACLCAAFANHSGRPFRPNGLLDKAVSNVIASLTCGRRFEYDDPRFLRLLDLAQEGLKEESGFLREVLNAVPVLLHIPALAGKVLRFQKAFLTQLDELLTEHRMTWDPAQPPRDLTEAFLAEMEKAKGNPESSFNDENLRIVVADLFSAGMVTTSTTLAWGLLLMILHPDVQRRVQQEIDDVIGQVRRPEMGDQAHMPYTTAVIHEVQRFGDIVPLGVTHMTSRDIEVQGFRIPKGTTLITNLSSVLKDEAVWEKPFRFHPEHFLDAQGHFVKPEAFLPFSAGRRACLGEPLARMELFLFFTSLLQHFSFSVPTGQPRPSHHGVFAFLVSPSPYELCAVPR
Sequence of Cytochrome P450 3A4 (P08684 whole entry): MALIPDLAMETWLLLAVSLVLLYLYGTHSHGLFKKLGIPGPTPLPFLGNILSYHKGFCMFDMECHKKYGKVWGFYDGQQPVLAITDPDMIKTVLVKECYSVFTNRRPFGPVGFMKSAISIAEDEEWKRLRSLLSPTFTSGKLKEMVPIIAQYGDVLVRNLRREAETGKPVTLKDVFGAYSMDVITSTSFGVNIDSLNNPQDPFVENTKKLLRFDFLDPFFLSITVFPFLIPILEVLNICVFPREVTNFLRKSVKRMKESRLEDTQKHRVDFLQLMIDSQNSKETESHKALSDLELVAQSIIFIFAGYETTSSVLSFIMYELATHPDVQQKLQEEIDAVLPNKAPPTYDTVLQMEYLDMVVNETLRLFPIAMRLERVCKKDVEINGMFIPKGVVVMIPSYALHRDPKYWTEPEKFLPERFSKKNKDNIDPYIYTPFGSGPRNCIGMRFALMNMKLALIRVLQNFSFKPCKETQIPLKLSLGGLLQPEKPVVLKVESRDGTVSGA

On to `Cc1cc2c(-c3ccc[nH]c3=O)c(C(=O)O)n(Cc3cc4ccccc4nc3Cl)c2cc1F`, for which the Stability entry with Cynomolgus monkey is on record as “Stable”. The same compound came in with an AUC in data set [1] of 1040 µM·h. The IC50 at Cytochrome P450 2C8 [2] is 30 µM; against Cytochrome P450 3A4 it was greater than 50 µM; against Cytochrome P450 2D4, greater than 50 µM; against Cytochrome P450 2C8 [3], 21 µM; on Cytochrome P450 2D6 it was greater than 50 µM. For the same compound, the Activity result with Salmonella typhimurium is “Non-toxic”.

Broadly, the AUC is the area under the concentration-time curve, a measure of exposure. The term IC50 denotes the concentration that gives 50% inhibition.
